SMILES strings stand for the structures.

In assay [1] the test system is CCRF-CEM. The assay can be described thus: Cytotoxicity against human CEM cells after 72 hrs by MTT assay. The class given is cell-based. Summed up: (§1)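 Cells seeded at 2500-30 000 per well depending on growth characteristics, preincubated 24 h at 37 °C, 5% CO2. Compounds dissolved in 10% DMSO, added as four-fold dilutions, quadruplicate. 72 h exposure at 37 °C, 5% CO2, 100% humidity. MTT added for 1-4 h, formazan dissolved in 10% aqueous SDS (pH 5.5) overnight at 37 °C, OD 540 nm. Survival relative to control wells; TCS50 taken from dose-response curves.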
For orientation: Formazan colour is commonly taken as a measure of viable cells.

The subject of the next assay is PC-3. The assay can be described thus: Cytotoxicity against human PC3 cells after 72 hrs by MTT assay. The note with it: PC-3, 72 h. The class given is cell-based. The essentials: as §1
Assay [2] concerns CCRF-CEM. The assay can be described thus: Cytotoxicity against daunorubicin-resistant CEM-DNR-bulk cells after 72 hrs by MTT assay. The note with it: Homo sapiens. The assay is classed as cell-based. The essentials: as §1
The subject of a further assay is K562. The assay can be described thus: Cytotoxicity against human K562 cells after 72 hrs by MTT assay. The assay is classed as cell-based. Conditions: K562, 72 h. Summed up: as §1
Assay [3] is described as follows: Cytotoxicity against B2-4 cells after 72 hrs by MTT assay. The class given is cell-based. The note with it: Homo sapiens, B2-4, 72 h. Summed up: as §1
A further assay has as its system HT-29. The assay can be described thus: Cytotoxicity against human HT29 cells after 72 hrs by MTT assay. Conditions: HT-29, 72 h. The class given is cell-based. Summed up: as §1
A short description of assay [4]: Cytotoxicity against human U87-Mg cells after 72 hrs by MTT assay. The assay is classed as cell-based, U-87MG ATCC. The note with it: U-87 MG. Summed up:
as §1

The test system of the next assay is A549. The assay can be described thus: Cytotoxicity against human A549 cells after 72 hrs by MTT assay. The class given is cell-based. Conditions: A549, 72 h. Summed up:
as §1

A short description of assay [5]: Cytotoxicity against human Pgp-positive multidrug-resistant K562-tax cells after 72 hrs by MTT assay. The class given is ADME, cell-based. The essentials: as §1

As usually defined, the IC50 is the concentration at which inhibition is half-maximal. A higher IC50 goes with weaker potency. For the compound `C=C(C)[C@@H]1CC[C@]2(C(=O)OC)CC[C@]3(C)[C@H](CC[C@@H]4[C@@]5(C)Cc6nc7ccccc7nc6C(C)(C)[C@@H]5CC[C@]43C)[C@@H]12`, the IC50 in the assay on CCRF-CEM [1] turned out to be 250 µM; in the assay on PC-3 it was 250 µM; with CCRF-CEM [2], 250 µM; in the assay on K562 it was 245 µM; in [3], 47 µM; in the assay on HT-29, 250 µM. In addition, the IC50 (in assay [4]; in the assay on A549; in assay [5]) was 250 µM in each case.
Consider `COC(=O)[C@]12CC[C@@H](C(C)C)[C@@H]1[C@H]1CC[C@@H]3[C@@]4(C)Cc5nccnc5C(C)(C)[C@@H]4CC[C@@]3(C)[C@]1(C)CC2`, for which the half-maximal inhibitory concentration (IC50) in the assay on CCRF-CEM [1] turned out to be 151 µM; in the assay on PC-3, 227 µM; in the assay with CCRF-CEM [2] it was 235 µM; with K562, 201 µM; in assay [3], 94 µM; with HT-29, 164 µM. The IC50 in assay [4] stood at 231 µM; in the assay on A549 it was 220 µM; in [5] it was 91 µM.

These data come from ChEMBL document CHEMBL1142126, “Triterpenoid pyrazines and benzopyrazines with cytotoxic activity” (J Nat Prod, 2007).
